One may read the IC50 as the midpoint of a concentration-inhibition curve.

Assay [1] concerns RPE-1 (human normal Retina pigmented epithelium). Nature of the assay: MTT cytotoxicity assay, RPE-1 normal cells. Type of assay: cell-based. The following applies: read-out: IC50 (µM) ± SD RPE-1. The gist of the method:
(§1)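 Cells were kept in DMEM with 10% heat-inactivated FBS and penicillin/streptomycin at 37 °C under 5% CO2. MTT (2.5 mg mL−1) was added for 4 h, formazan dissolved in DMSO and A570 read. Viability is % of untreated control. Triplicates were repeated on three days; mean ± SD; IC50 by probit analysis.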
In general terms: Tetrazolium dyes change colour on reduction, which living cells bring about.

In assay [2] the test system is HCT-116 (human colorectal carcinoma). Description: MTT cytotoxicity assay, HCT-116. The following applies: for IC50: read-out: IC50 (µM) ± SD HCT-116; for Therapeutic index (TI) HCT-116: TI = IC50 against normal cells (RPE-1)/IC50 against cancer cells (HCT-116). Type of assay: cell-based. The gist of the method:
as §1

The test system of assay [3] is MCF-7 (human breast adenocarcinoma). Nature of the assay: MTT cytotoxicity assay, MCF-7. The class given is cell-based. The note with it: for IC50: read-out: IC50 (µM) ± SD MCF-7; for Therapeutic index (TI) MCF-7: TI = IC50 against normal cells (RPE-1)/IC50 against cancer cells (MCF-7). The gist of the method: as §1
Assay [4] deals with MCF-7 cells. Description: Apoptosis detection by fluorescent Hoechst 33258 staining. The note with it: MCF-7, treated at IC50 (2: 18.7 µM; 14: 15.6 µM), 24 h. The class given is cell-based, human.
Assay [5] relates to MCF-7 cells. Description: Apoptosis quantification by flow cytometry. The class given is cell-based, human. The note with it: MCF-7, treated at IC50 (2: 18.7 µM; 14: 15.6 µM), 24 h; for apoptosis percentage, early apoptosis: control 1.84 ± 0.63; for apoptosis percentage, late apoptosis: control 2.94 ± 0.5%. For orientation: Flow cytometry measures light scatter and fluorescence of single cells or particles in a stream.

Setting [6] is: MTT assay, 48 h, normal RPE-1 cells.

The structures appear in SMILES notation. Read-outs that look alike come from different tables or passages of the source.

Take `CSc1nc(N)n(-c2ccc(C(=O)O)cc2)n1` [Compound 1, 4-(5-Amino-3-(methylthio)-1H-1,2,4-triazol-1-yl)benzoic acid]: the IC50 amounted to 61 ± 13.9 µM in assay [1] (Homo sapiens, RPE-1, 48 h); 41.8 ± 6.5 µM in assay [2] (Homo sapiens, HCT-116, 48 h); 32.9 ± 5.3 µM in assay [3] (Homo sapiens, MCF7, 48 h). The “Therapeutic index (TI) HCT-116” value in assay [2] was found to be 1.5. Also, the “Therapeutic index (TI) MCF-7” value in assay [3] is reported as 1.9.
Turning to `Nc1nc(Oc2ccccc2)nn1-c1ccc(C(=O)O)cc1` [Compound 2, 4-(5-Amino-3-phenoxy-1H-1,2,4-triazol-1-yl)benzoic acid], the half-maximal inhibitory concentration (IC50) amounted to 61.2 ± 10.9 µM in assay [1] (Homo sapiens, RPE-1, 48 h); 25.7 ± 4.1 µM in assay [2] (Homo sapiens, HCT-116, 48 h); 18.7 ± 3.5 µM in assay [3] (Homo sapiens, MCF7, 48 h). The “Therapeutic index (TI) HCT-116” value in assay [2] stood at 2.4. Besides, the “Nuclear morphological changes (Hoechst 33258)” value in assay [4] was “DNA fragmentation and typical marks of apoptosis are evident”. Moreover, in assay [3], the “Therapeutic index (TI) MCF-7” value turned out to be 3.3. Moreover, the “apoptosis percentage, early apoptosis” value in assay [5] is on record as 17.82 ± 1.30%. Moreover, in assay [5], the “apoptosis percentage, late apoptosis” value worked out at 24.91 ± 1.98%.
For the compound `CSc1nc(/N=C/c2cc(C)ccc2O)n(-c2ccc(C(=O)O)cc2)n1` [Compound 3, (E)-4-(5-((2-Hydroxy-5-methylbenzylidene)amino)-3-(methylthio)-1H-1,2,4-triazol-1-yl)benzoic acid], the IC50 is 43.9 ± 10.5 µM in assay [1] (Homo sapiens, RPE-1, 48 h); 36 ± 6.1 µM in assay [2] (Homo sapiens, HCT-116, 48 h); 23.9 ± 1.6 µM in assay [3] (Homo sapiens, MCF7, 48 h). The “Therapeutic index (TI) HCT-116” value in assay [2] came out at 1.2. The “Therapeutic index (TI) MCF-7” value in assay [3] amounted to 1.8.
Regarding `COc1ccc(O)c(/C=N/c2nc(SC)nn2-c2ccc(C(=O)O)cc2)c1` [Compound 4, (E)-4-(5-((2-Hydroxy-5-methoxybenzylidene)amino)-3-(methylthio)-1H-1,2,4-triazol-1-yl)benzoic acid], the IC50 in assay [1] (Homo sapiens, RPE-1, 48 h) is 55.3 ± 11.1 µM; in assay [2] (Homo sapiens, HCT-116, 48 h) it was 35.2 ± 5.2 µM; in assay [3] (Homo sapiens, MCF7, 48 h), 27.3 ± 4.2 µM. Besides, the “Therapeutic index (TI) HCT-116” value in assay [2] is listed as 1.6. Moreover, the “Therapeutic index (TI) MCF-7” value in assay [3] amounted to 2.0.
For `CSc1nc(/N=C/c2cc([N+](=O)[O-])ccc2O)n(-c2ccc(C(=O)O)cc2)n1` [Compound 5, (E)-4-(5-((2-Hydroxy-5-nitrobenzylidene)amino)-3-(methylthio)-1H-1,2,4-triazol-1-yl)benzoic acid], in that order: 60.2 ± 12.8 µM, 24 ± 4.5 µM, 20 ± 4.1 µM, 2.5 and 3.0.
For `CSc1nc(/N=C/c2cc(Br)ccc2O)n(-c2ccc(C(=O)O)cc2)n1` [Compound 6, (E)-4-(5-((5-Bromo-2-hydroxybenzylidene)amino)-3-(methylthio)-1H-1,2,4-triazol-1-yl)benzoic acid], in that order: 59.4 ± 11.7 µM, 37.6 ± 6.4 µM, 31.3 ± 5.1 µM, 1.6 and 1.9.
For `COc1cc(/C=N/c2nc(SC)nn2-c2ccc(C(=O)O)cc2)ccc1O` [Compound 7, (E)-4-(5-((4-Hydroxy-3-methoxybenzylidene)amino)-3-(methylthio)-1H-1,2,4-triazol-1-yl)benzoic acid], in that order: 61.1 ± 12.5 µM, 29.8 ± 4.2 µM, 29.4 ± 5.3 µM, 2.1 and 2.1.
On to `CSc1nc(/N=C/c2cccc(O)c2)n(-c2ccc(C(=O)O)cc2)n1` [Compound 8, (E)-4-(5-((3-Hydroxybenzylidene)amino)-3-(methylthio)-1H-1,2,4-triazol-1-yl)benzoic acid], for which the IC50 in assay [1] (Homo sapiens, RPE-1, 48 h) was determined as 70.1 ± 15.3 µM; in assay [2] (Homo sapiens, HCT-116, 48 h) it was 34.6 ± 6.1 µM; in assay [3] (Homo sapiens, MCF7, 48 h) it was 31.2 ± 5.6 µM. Besides, the “Therapeutic index (TI) HCT-116” value in assay [2] is 2.0. In addition, the “Therapeutic index (TI) MCF-7” value in assay [3] is listed as 2.2.
For `CSc1nc(/N=C/c2ccc(O)cc2)n(-c2ccc(C(=O)O)cc2)n1` [Compound 9, (E)-4-(5-((4-Hydroxybenzylidene)amino)-3-(methylthio)-1H-1,2,4-triazol-1-yl)benzoic acid], in that order: 68 ± 16.7 µM, 39.1 ± 5.6 µM, 34.8 ± 5.5 µM, 1.7 and 2.0.
`Cc1ccc(O)c(/C=N/c2nc(Oc3ccccc3)nn2-c2ccc(C(=O)O)cc2)c1` [Compound 10, (E)-4-(5-((2-Hydroxy-5-methylbenzylidene)amino)-3-phenoxy-1H-1,2,4-triazol-1-yl)benzoic acid]: the IC50 in assay [1] (Homo sapiens, RPE-1, 48 h) was found to be 74 ± 16.5 µM; in assay [2] (Homo sapiens, HCT-116, 48 h), 33.7 ± 5.2 µM; in assay [3] (Homo sapiens, MCF7, 48 h), 30.3 ± 5.3 µM. Moreover, the “Therapeutic index (TI) HCT-116” value in assay [2] was 2.2. The “Therapeutic index (TI) MCF-7” value in assay [3] is on record as 2.4.
For `COc1ccc(O)c(/C=N/c2nc(Oc3ccccc3)nn2-c2ccc(C(=O)O)cc2)c1` [Compound 11, (E)-4-(5-((2-Hydroxy-5-methoxybenzylidene)amino)-3-phenoxy-1H-1,2,4-triazol-1-yl)benzoic acid], in that order: 58.5 ± 10.7 µM, 33.1 ± 4.4 µM, 27.5 ± 4.1 µM, 1.8 and 2.1.
Consider `O=C(O)c1ccc(-n2nc(Oc3ccccc3)nc2/N=C/c2cc([N+](=O)[O-])ccc2O)cc1` [Compound 12, (E)-4-(5-((2-Hydroxy-5-nitrobenzylidene)amino)-3-phenoxy-1H-1,2,4-triazol-1-yl)benzoic acid], for which the half-maximal inhibitory concentration (IC50) in assay [1] (Homo sapiens, RPE-1, 48 h) was determined as 62.8 ± 13.9 µM; in assay [2] (Homo sapiens, HCT-116, 48 h), 26.8 ± 4.5 µM; in assay [3] (Homo sapiens, MCF7, 48 h), 21.6 ± 3.1 µM. In addition, the “Therapeutic index (TI) HCT-116” value in assay [2] is recorded as 2.3. Further, the “Therapeutic index (TI) MCF-7” value in assay [3] was 2.9.
Regarding `CSc1nc(NC(=S)NCc2ccccc2)n(-c2ccc(C(=O)O)cc2)n1` [Compound 13, 4-(3-(Methylthio)-5-(3-benzylylthioureido)-1H-1,2,4-triazol-1-yl)benzoic acid], the half-maximal inhibitory concentration (IC50) turned out to be 63.9 ± 13.5 µM in assay [1] (setting [6]); 30.1 ± 4.1 µM in assay [2] (MTT assay, 48 h, HCT-116); 23.4 ± 4.6 µM in assay [3] (MTT assay, 48 h, MCF-7). Besides, the “Therapeutic index (TI) HCT-116” value in assay [2] turned out to be 2.1. Moreover, the “Therapeutic index (TI) MCF-7” value in assay [3] was 2.7.
For the compound `CSc1nc(NC(=S)NCCc2ccccc2)n(-c2ccc(C(=O)O)cc2)n1` [Compound 14, 4-(3-(Methylthio)-5-(3-phenethylthioureido)-1H-1,2,4-triazol-1-yl)benzoic acid], the IC50 in assay [1] (Homo sapiens, RPE-1, 48 h) is 45.8 ± 8.9 µM; in assay [2] (Homo sapiens, HCT-116, 48 h), 28.3 ± 5.2 µM; in assay [3] (Homo sapiens, MCF7, 48 h), 15.6 ± 2.2 µM. The “Therapeutic index (TI) HCT-116” value in assay [2] is 1.6. In assay [4], the “Nuclear morphological changes (Hoechst 33258)” value was “DNA fragmentation and typical marks of apoptosis are evident”. Further, in assay [3], the “Therapeutic index (TI) MCF-7” value came out at 2.9. In assay [5], the “apoptosis percentage, early apoptosis” value came to 29.11 ± 1.44%. Also, in assay [5], the “apoptosis percentage, late apoptosis” value is recorded as 45.47 ± 2.10%.
As to `O=C(O)c1ccc(-n2nc(Oc3ccccc3)nc2NC(=S)NCc2ccccc2)cc1` [Compound 15, 4-(5-(3-Benzylylthioureido)(3-phenoxy)-1H-1,2,4-triazol-1-yl)benzoic acid], the concentration for half-maximal inhibition (IC50) is 91.6 ± 15.9 µM in assay [1] (setting [6]); 23.9 ± 4.5 µM in assay [2] (MTT assay, 48 h, HCT-116); 24 ± 4.3 µM in assay [3] (MTT assay, 48 h, MCF-7). Further, the “Therapeutic index (TI) HCT-116” value in assay [2] came to 3.8. Besides, the “Therapeutic index (TI) MCF-7” value in assay [3] worked out at 3.8.
Regarding `COC(=O)c1ccc(-n2nc(SC)nc2N)cc1` [Compound 16, methyl 4-(5-amino-3-(methylthio)-1H-1,2,4-triazol-1-yl)benzoate], the IC50 in assay [1] (Homo sapiens, RPE-1, 48 h) was found to be 39.1 ± 9.9 µM; in assay [2] (Homo sapiens, HCT-116, 48 h), 37.3 ± 6.1 µM; in assay [3] (Homo sapiens, MCF7, 48 h), 23.4 ± 3.5 µM. The “Therapeutic index (TI) HCT-116” value in assay [2] was determined as 1.0. The “Therapeutic index (TI) MCF-7” value in assay [3] stood at 1.7.
For `CS(=O)(=O)c1nc(N)n(-c2ccc(C(=O)O)cc2)n1` [Compound 17, 4-(5-amino-3-(methylsulfonyl)-1H-1,2,4-triazol-1-yl) benzoic acid], in that order: 48.5 ± 9.8 µM, 34.2 ± 5.2 µM, 21.9 ± 4.2 µM, 1.4 and 2.2.
For `COc1cccc2c1C(=O)c1c(O)c3c(c(O)c1C2=O)C[C@@](O)(C(=O)CO)C[C@@H]3O[C@H]1C[C@H](N)[C@H](O)[C@H](C)O1` [Doxorubicin, reference compound], in that order: 64 ± 13.2 µM, 22.6 ± 3.9 µM, 19.7 ± 3.1 µM, 2.8 and 3.3.

These data come from PMC9064907 (RSC Advances, 2019).
